Measurements published in ChEMBL document CHEMBL1139743, “Synthesis and antihyperlipidemic activity of novel glycosyl fructose derivatives” (2006).

Columns and labels:
Assay type in all cases: functional, Mesocricetus auratus
Syrian golden hamster [1] = experiment: Antihyperlipidemic activity measured by decrease in triglyceride level in golden syrian hamster at 100 mg/kg, po relative to control; parameters: scale not given: the % may be the effect or the level left
In short: (§1)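 Male golden Syrian hamsters (120–130 g), 8 per group, made hyperlipidemic on high fat diet with free access to diet and water throughout. Compound given orally in water from day 4 to day 10 (7 days); HFD hamsters given water only served as controls. On day 10, blood from nonfasted animals was drawn and cooled to 0 C for 15 min. Triglycerides, total cholesterol and HDL cholesterol were measured the same day in plasma without NaF using enzymatic kits.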

Syrian golden hamster [2] = experiment: Antihyperlipidemic activity measured by decrease in cholesterol level in golden syrian hamster at 100 mg/kg, po relative to control; parameters: scale not given: the % may be the effect or the level left; in short: as §1
Syrian golden hamster [3] = experiment: Antihyperlipidemic activity measured by increase in glycerol level in golden syrian hamster at 100 mg/kg, po relative to control
In short: (§2)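 High-fat-diet hyperlipidemic male golden Syrian hamsters (120–130 g, n=8 per group) were dosed orally in water vehicle on days 4–10; water-only HFD hamsters served as controls. On day 10, nonfasted blood was drawn into tubes containing 120 µL NaF (4.5 mg/mL) and chilled to 0 C for 15 min. Glycerol and free fatty acids were assayed in this NaF plasma on a clinical chemistry analyser.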

Syrian golden hamster [4] = experiment: Antihyperlipidemic activity measured by increase in free fatty acid level in golden syrian hamster at 100 mg/kg, po relative to control; in short: as §2
Syrian golden hamster [5] = experiment: Antihyperlipidemic activity measured by increase in HDL/total cholesterol ratio in golden syrian hamster at 100 mg/kg, po relative to control; in short: as §1
Syrian golden hamster [6] = experiment: Antihyperlipidemic activity measured by triglyceride level in golden syrian hamster at 100 mg/kg, po; in short: as §1
Syrian golden hamster [7] = experiment: Antihyperlipidemic activity measured by cholesterol level in golden syrian hamster at 100 mg/kg, po; in short: as §1
Syrian golden hamster [8] = experiment: Antihyperlipidemic activity measured by HDL level in golden syrian hamster at 100 mg/kg, po; in short: as §1
Syrian golden hamster [9] = experiment: Antihyperlipidemic activity measured by glycerol level in golden syrian hamster at 100 mg/kg, po; in short: as §2
Syrian golden hamster [10] = experiment: Antihyperlipidemic activity measured by free fatty acid level in golden syrian hamster at 100 mg/kg, po; in short: as §2
Syrian golden hamster [11] = experiment: Antihyperlipidemic activity measured by HDL/total cholesterol ratio in golden syrian hamster at 100 mg/kg, po; in short: as §1
Syrian golden hamster [12] = experiment: Antihyperlipidemic activity measured by increase in HDL level in golden syrian hamster at 100 mg/kg, po relative to control; in short: as §1
Syrian golden hamster [13] = experiment: Antihyperlipidemic activity measured by decrease in glycerol level in golden syrian hamster at 100 mg/kg, po relative to control; parameters: scale not given: the % may be the effect or the level left; in short: as §2
Syrian golden hamster [14] = experiment: Antihyperlipidemic activity measured by decrease in triglyceride level in golden syrian hamster at 25 mg/kg relative to control; parameters: scale not given: the % may be the effect or the level left; in short: as §1
Syrian golden hamster [15] = experiment: Antihyperlipidemic activity measured by decrease in cholesterol level in golden syrian hamster at 25 mg/kg relative to control; parameters: scale not given: the % may be the effect or the level left; in short: as §1
Syrian golden hamster [16] = experiment: Antihyperlipidemic activity measured by decrease in HDL level in golden syrian hamster at 25 mg/kg relative to control; parameters: scale not given: the % may be the effect or the level left; in short: as §1
Syrian golden hamster [17] = experiment: Antihyperlipidemic activity measured by decrease in glycerol level in golden syrian hamster at 25 mg/kg relative to control; parameters: scale not given: the % may be the effect or the level left; in short: as §2
Syrian golden hamster [18] = experiment: Antihyperlipidemic activity measured by decrease in free fatty acid level in golden syrian hamster at 25 mg/kg relative to control; parameters: scale not given: the % may be the effect or the level left; in short: as §2
Syrian golden hamster [19] = experiment: Antihyperlipidemic activity measured by decrease in HDL/total cholesterol ratio in golden syrian hamster at 25 mg/kg relative to control; parameters: scale not given: the % may be the effect or the level left; in short: as §1
Syrian golden hamster [20] = experiment: Antihyperlipidemic activity measured by triglyceride level in golden syrian hamster at 25 mg/kg; in short: as §1
Syrian golden hamster [21] = experiment: Antihyperlipidemic activity measured by cholesterol level in golden syrian hamster at 25 mg/kg; in short: as §1
Syrian golden hamster [22] = experiment: Antihyperlipidemic activity measured by HDL level in golden syrian hamster at 25 mg/kg; in short: as §1
Syrian golden hamster [23] = experiment: Antihyperlipidemic activity measured by glycerol level in golden syrian hamster at 25 mg/kg; in short: as §2
Syrian golden hamster [24] = experiment: Antihyperlipidemic activity measured by free fatty acid level in golden syrian hamster at 25 mg/kg; in short: as §2
Syrian golden hamster [25] = experiment: Antihyperlipidemic activity measured by HDL/total cholesterol ratio in golden syrian hamster at 25 mg/kg; in short: as §1
Syrian golden hamster [26] = experiment: Antihyperlipidemic activity measured by decrease in free fatty acid level in golden syrian hamster at 100 mg/kg, po relative to control; parameters: scale not given: the % may be the effect or the level left; in short: as §2
Syrian golden hamster [27] = experiment: Antihyperlipidemic activity measured by increase in cholesterol level in golden syrian hamster at 100 mg/kg, po relative to control; in short: as §1
Syrian golden hamster [28] = experiment: Antihyperlipidemic activity measured by increase in triglyceride level in golden syrian hamster at 100 mg/kg, po relative to control; in short: as §1
Syrian golden hamster [29] = experiment: Antihyperlipidemic activity measured by decrease in HDL/total cholesterol ratio in golden syrian hamster at 100 mg/kg, po relative to control; parameters: scale not given: the % may be the effect or the level left; in short: as §1
Syrian golden hamster [30] = experiment: Antihyperlipidemic activity measured by increase in HDL level in golden syrian hamster at 25 mg/kg relative to control; in short: as §1
Syrian golden hamster [31] = experiment: Antihyperlipidemic activity measured by increase in HDL/total cholesterol ratio in golden syrian hamster at 25 mg/kg relative to control; in short: as §1

| SMILES | Activity (Syrian golden hamster [1]) [%] | Activity (Syrian golden hamster [2]) [%] | Activity (Syrian golden hamster [5]) [%] | Activity (Syrian golden hamster [6]) [mM] | Activity (Syrian golden hamster [7]) [mM] | Activity (Syrian golden hamster [8]) [mM] | Activity (Syrian golden hamster [9]) [mM] | Activity (Syrian golden hamster [10]) [µM] | Ratio (Syrian golden hamster [11]) | Activity (Syrian golden hamster [12]) [%] | Activity (Syrian golden hamster [13]) [%] | Activity (Syrian golden hamster [26]) [%] | Activity (Syrian golden hamster [27]) [%] | also measured |
| --- | --- | --- | --- | --- | --- | --- | --- | --- | --- | --- | --- | --- | --- | --- |
| OC[C@H]1O[C@](O)(CO)[C@@H](O[C@@H]2OC[C@@H](O)[C@@H](O)[C@H]2O)[C@@H]1O | 9 | 23 | 31 | 13.09 | 8.9 | 3.14 | 0.99 | 924.84 | 0.35 | – | – | – | – | Activity (Syrian golden hamster [3]): 18%; Activity (Syrian golden hamster [4]): 28% |
| OC[C@H]1O[C@](O)(CO)[C@@H](O[C@@H]2O[C@H](CO)[C@@H](O[C@@H]3O[C@H](CO)[C@@H](O)[C@H](O)[C@H]3O)[C@H](O)[C@H]2O)[C@@H]1O | 58 | 15 | 29 | 6.09 | 9.79 | 3.4 | 0.81 | 726.03 | 0.34 | 10 | 4 | – | – | Activity (Syrian golden hamster [14]): 29%; Activity (Syrian golden hamster [15]): 5%; Activity (Syrian golden hamster [16]): 15%; Activity (Syrian golden hamster [17]): 8%; Activity (Syrian golden hamster [18]): 10%; Activity (Syrian golden hamster [19]): 11%; Activity (Syrian golden hamster [20]): 10.23 mM; Activity (Syrian golden hamster [21]): 10.97 mM; Activity (Syrian golden hamster [22]): 2.64 mM; Activity (Syrian golden hamster [23]): 0.77 mM; Activity (Syrian golden hamster [24]): 0.648 mM; Ratio (Syrian golden hamster [25]): 0.24 |
| OC[C@H]1O[C@](O)(CO)[C@@H](O[C@@H]2OC[C@@H](O)[C@H](O)[C@H]2O)[C@@H]1O | 30 | – | – | 10.08 | 12 | 3.26 | 0.61 | 692.34 | 0.27 | 5 | 28 | 4 | – | – |
| OC[C@H]1O[C@](O)(CO)[C@@H](O[C@H]2O[C@H](CO)[C@@H](O)[C@H](O)[C@@H]2O)[C@@H]1O | 29 | – | 5 | 10.16 | 15.26 | 4.33 | 0.66 | 510.7 | 0.28 | 40 | 21 | 30 | 32 | – |
| OC[C@H]1O[C@](O)(CO)[C@@H](O[C@H]2OC[C@@H](O)[C@@H](O)[C@@H]2O)[C@@H]1O | – | – | 7 | 15.26 | 12.04 | 3.49 | 1 | 708.69 | 0.29 | 13 | – | – | 4 | Activity (Syrian golden hamster [28]): 6%; Activity (Syrian golden hamster [3]): 19% |
| OC[C@H]1O[C@@H](O[C@H]2[C@H](O)[C@@H](CO)O[C@]2(O)CO)[C@H](O)[C@@H](O)[C@H]1O | 52 | – | – | 6.88 | 17.59 | 3.6 | 0.82 | 450 | 0.21 | 16 | – | 38 | 52 | Activity (Syrian golden hamster [29]): 22% |
| C[C@@H]1O[C@@H](O[C@H]2[C@H](O)[C@@H](CO)O[C@]2(O)CO)[C@H](O)[C@H](O)[C@H]1O | – | 24 | 30 | 14.17 | 8.82 | 3.1 | 1.11 | 833.12 | 0.35 | – | – | – | – | Activity (Syrian golden hamster [3]): 32%; Activity (Syrian golden hamster [4]): 15% |
| OC[C@H]1O[C@](O)(CO)[C@@H](O[C@@H]2O[C@H](CO)[C@@H](O[C@H]3O[C@H](CO)[C@@H](O)[C@H](O)[C@H]3O)[C@H](O)[C@H]2O)[C@@H]1O | 11 | – | 12 | 12.76 | 11.38 | 3.43 | 0.82 | 726.74 | 0.3 | 11 | – | – | – | – |
| OC[C@H]1O[C@@H](O[C@H]2[C@H](O)[C@@H](O)[C@H](O[C@H]3[C@H](O)[C@@H](CO)O[C@]3(O)CO)O[C@@H]2CO)[C@H](O)[C@@H](O)[C@H]1O | 47 | 9 | 25 | 7.61 | 10.55 | 3.55 | 0.75 | 670.62 | 0.34 | 15 | 11 | 8 | – | Activity (Syrian golden hamster [14]): 44%; Activity (Syrian golden hamster [15]): 5%; Activity (Syrian golden hamster [30]): 5%; Activity (Syrian golden hamster [17]): 17%; Activity (Syrian golden hamster [18]): 21%; Activity (Syrian golden hamster [31]): 11%; Activity (Syrian golden hamster [20]): 7.96 mM; Activity (Syrian golden hamster [21]): 11.02 mM; Activity (Syrian golden hamster [22]): 3.28 mM; Activity (Syrian golden hamster [23]): 0.7 mM; Activity (Syrian golden hamster [24]): 0.572 mM; Ratio (Syrian golden hamster [25]): 0.3 |
| OC[C@H]1O[C@@](CO)(O[C@H]2O[C@H](CO)[C@@H](O)[C@H](O)[C@H]2O)[C@@H](O[C@H]2O[C@H](CO)[C@@H](O)[C@H](O)[C@H]2O)[C@@H]1O [MELEZITOSE] | 51 | – | 41 | 6.98 | 13 | 4.95 | 0.71 | 510.7 | 0.38 | 59 | 15 | 30 | 12 | – |
| OC[C@H]1O[C@H](OC[C@H]2O[C@H](O[C@]3(CO)O[C@H](CO)[C@@H](O)[C@@H]3O)[C@H](O)[C@@H](O)[C@@H]2O)[C@H](O)[C@@H](O)[C@H]1O [RAFFINOSE] | 44 | 35 | 66 | 8.06 | 7.55 | 3.41 | 0.86 | 540.49 | 0.45 | 10 | – | 25 | – | – |
